What was measured:
[1] = molecular target: T1, Peroxisome proliferator-activated receptor gamma (Homo sapiens, UniProt P37231); test: Effect on human PPARgamma transactivation in 293T cells; assay type: functional, cell-based
T1 sequence (P37231 whole entry): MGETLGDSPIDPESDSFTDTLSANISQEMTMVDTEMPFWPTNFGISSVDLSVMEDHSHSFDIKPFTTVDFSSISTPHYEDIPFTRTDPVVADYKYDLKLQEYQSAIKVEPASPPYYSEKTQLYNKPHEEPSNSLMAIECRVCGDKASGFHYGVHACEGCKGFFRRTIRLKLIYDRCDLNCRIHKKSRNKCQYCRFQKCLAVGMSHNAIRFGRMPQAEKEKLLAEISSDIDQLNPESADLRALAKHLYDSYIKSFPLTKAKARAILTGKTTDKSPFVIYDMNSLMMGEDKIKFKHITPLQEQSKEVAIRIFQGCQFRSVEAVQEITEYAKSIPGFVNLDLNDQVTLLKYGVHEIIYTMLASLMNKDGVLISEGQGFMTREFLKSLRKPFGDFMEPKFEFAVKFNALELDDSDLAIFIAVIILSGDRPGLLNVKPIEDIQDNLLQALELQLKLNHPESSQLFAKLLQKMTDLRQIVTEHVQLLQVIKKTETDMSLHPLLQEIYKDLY

[2] = molecular target: T2, Peroxisome proliferator-activated receptor alpha (Homo sapiens, UniProt Q07869); test: Effect on human PPARalpha transactivation in 293T cells; assay type: functional, cell-based
T2 sequence (Q07869 whole entry): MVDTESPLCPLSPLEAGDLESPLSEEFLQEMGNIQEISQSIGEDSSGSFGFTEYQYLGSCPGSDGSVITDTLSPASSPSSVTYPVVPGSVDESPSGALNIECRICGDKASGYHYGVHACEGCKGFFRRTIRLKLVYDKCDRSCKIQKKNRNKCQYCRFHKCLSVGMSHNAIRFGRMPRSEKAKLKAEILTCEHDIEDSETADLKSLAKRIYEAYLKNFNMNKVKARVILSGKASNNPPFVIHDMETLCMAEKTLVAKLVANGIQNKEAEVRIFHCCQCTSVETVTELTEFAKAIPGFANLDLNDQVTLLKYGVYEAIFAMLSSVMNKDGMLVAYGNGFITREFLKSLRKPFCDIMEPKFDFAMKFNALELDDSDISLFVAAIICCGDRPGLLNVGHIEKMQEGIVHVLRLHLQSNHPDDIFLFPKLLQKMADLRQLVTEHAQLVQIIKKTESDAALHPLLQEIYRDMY
Method in brief: (§1)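 293T cells transfected for 6 h (Fugene6) with a GAL4 DNA-binding domain–PPAR ligand-binding domain fusion plasmid and pG5-Luc reporter (5 GAL4-binding sites, TATA box, firefly luciferase). Compounds were then added at 1× final concentration in 1% DMSO for 18-20 h at 37 °C. Cells were lysed with Britelite for luciferase read-out.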

[3] = molecular target: T3, Peroxisome proliferator-activated receptor delta (Homo sapiens, UniProt Q03181); test: Effect on human PPARdelta transactivation in 293T cells; assay type: functional, cell-based
T3 sequence (Q03181 whole entry): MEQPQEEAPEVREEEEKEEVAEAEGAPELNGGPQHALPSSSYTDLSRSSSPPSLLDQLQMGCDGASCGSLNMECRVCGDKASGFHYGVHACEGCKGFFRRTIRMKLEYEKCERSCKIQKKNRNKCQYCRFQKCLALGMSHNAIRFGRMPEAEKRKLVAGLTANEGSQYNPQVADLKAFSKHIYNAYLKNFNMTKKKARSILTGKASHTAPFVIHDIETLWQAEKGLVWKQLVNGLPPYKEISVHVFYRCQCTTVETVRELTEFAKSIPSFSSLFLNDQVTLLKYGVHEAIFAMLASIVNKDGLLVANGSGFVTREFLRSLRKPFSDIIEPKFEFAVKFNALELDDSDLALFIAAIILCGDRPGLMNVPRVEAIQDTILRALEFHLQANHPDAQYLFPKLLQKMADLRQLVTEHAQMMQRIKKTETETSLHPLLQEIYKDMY

[4] = tested on: Liver microsomes; test: Stability in rat liver microsome; assay type: ADME
[5] = Cmax in mouse at 10 mg/kg, po; assay type: ADME, organism-based; design: dose 10 mg/kg, route oral; conditions: in vivo
Method in brief: (§2)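 Mice received a single oral dose of 10 mpk, given as a suspension in 0.5% CMC. Bioavailability, Cmax and half-life were obtained from this pharmacokinetic study.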

[6] = Bioavailability in mouse at 10 mg/kg, po; assay type: ADME, organism-based; conditions: in vivo; method in brief: as §2
[7] = species on record: Mus musculus; test: Stability in mouse liver microsome; assay type: ADME
[8] = tested on: Liver microsomes; test: Stability in human liver microsome; assay type: ADME
[9] = Half life in mouse at 10 mg/kg, po; assay type: ADME, organism-based; design: dose 10 mg/kg, route oral; conditions: in vivo; method in brief: as §2
[10] = molecular target: T4, Peroxisome proliferator-activated receptor gamma (Homo sapiens) (UniProt P37231); test: Effect on human PPARgamma transactivation in 293T cells relative to rosiglitazone; assay type: functional, cell-based; method in brief: as §1
T4 sequence (whole entry): T1 sequence (P37231 whole entry)

EC50 [1] [µM]	EC50 [2] [µM]	EC50 [3] [µM]	Structure (SMILES)	further results
> 10	> 10	0.11	Cc1cc(OCc2cc(-c3ccc(Cl)cc3)cc(-c3ccc(Cl)cc3)c2)ccc1OCC(=O)O	–
> 10	> 10	0.04	Cc1cc(OCc2cc(-c3ccc(OC(F)(F)F)cc3)nc(-c3ccc(OC(F)(F)F)cc3)n2)ccc1OCC(=O)O	Stability [4]: Stable; Cmax [5]: > 4 µM; bioavailability [6]: > 50%; Stability [7]: Stable; Stability [8]: Stable; half-life [9]: 3 h
> 10	> 10	0.54	O=C(O)Cc1ccc(OCc2cc(-c3ccc(C(F)(F)F)cc3)cc(-c3ccc(C(F)(F)F)cc3)c2)c(Cl)c1	–
> 10	> 10	> 10	Cc1cc(OCc2ccc(-c3ccc(OC(F)(F)F)cc3)c(-c3ccc(OC(F)(F)F)cc3)c2)ccc1OCC(=O)O	–
> 10	1.64	0.11	O=C(O)COc1ccc(OCc2cc(-c3ccc(C(F)(F)F)cc3)cc(-c3ccc(C(F)(F)F)cc3)c2)cc1	–
> 10	> 10	0.35	COc1ccc(-c2cc(COc3ccc(OCC(=O)O)c(C)c3)cc(-c3ccc(OC)cc3)c2)cc1	–
> 10	> 10	0.09	Cc1cc(OCc2nc(-c3ccc(OC(F)(F)F)cc3)cc(-c3ccc(OC(F)(F)F)cc3)n2)ccc1OCC(=O)O	–
> 10	> 10	0.07	Cc1ccc(-c2cc(COc3ccc(OCC(=O)O)c(C)c3)cc(-c3ccc(C(F)(F)F)cc3)c2)cc1	–
> 10	> 10	> 10	COc1ccc(-c2ccc(COc3ccc(OCC(=O)O)c(C)c3)cc2-c2ccc(OC)cc2)cc1	–
1.2	> 10	0.97	O=C(O)COc1ccc(OCc2cc(-c3ccccc3)cc(-c3ccccc3)c2)cc1	–
> 10	> 10	0.06	Cc1cc(OCc2cc(-c3ccc(OC(F)(F)F)cc3)cc(-c3ccc(C(F)(F)F)cc3)c2)ccc1OCC(=O)O	–
0.74	> 10	0.56	Cc1cc(OCc2cc(-c3ccccc3)cc(-c3ccccc3)c2)ccc1OCC(=O)O	Efficacy [10]: 30%

Continued, molecule first:

Structure (SMILES)	EC50 [1] [µM]	EC50 [2] [µM]	EC50 [3] [µM]	further results
Cc1cc(OCc2ccc(-c3ccc(C(F)(F)F)cc3)c(-c3ccc(C(F)(F)F)cc3)n2)ccc1OCC(=O)O	> 10	> 10	> 10	–
Cc1cc(OCc2cc(-c3ccc(C(F)(F)F)cc3)cc(-c3cccc(C(F)(F)F)c3)c2)ccc1OCC(=O)O	> 10	> 10	0.56	–
CC(C)(Oc1ccc(OCc2cc(-c3ccc(C(F)(F)F)cc3)cc(-c3ccc(C(F)(F)F)cc3)c2)cc1)C(=O)O	0.37	0.73	0.05	–
Cc1cc(OCc2cc(-c3ccc(OC(F)(F)F)cc3)cc(-c3ccc(OC(F)(F)F)cc3)c2)ccc1OCC(=O)O	> 10	> 10	0.03	–
Cc1cc(SCc2cc(-c3ccc(C(F)(F)F)cc3)cc(-c3ccc(C(F)(F)F)cc3)c2)ccc1OCC(=O)O	> 10	> 10	0.03	–
O=C(O)Cc1ccc(SCc2cc(-c3ccc(C(F)(F)F)cc3)cc(-c3ccc(C(F)(F)F)cc3)c2)c(Cl)c1	> 10	> 10	0.16	–
Cc1cc(OCc2cc(-c3ccc(C(F)(F)F)cc3)nc(-c3ccc(C(F)(F)F)cc3)n2)ccc1OCC(=O)O	> 10	> 10	0.03	–
Cc1cc(OCc2cc(-c3ccc(N(C)C)cc3)cc(-c3ccc(N(C)C)cc3)c2)ccc1OCC(=O)O	> 10	> 10	0.49	–
Cc1cc(OCc2nc(-c3ccc(C(F)(F)F)cc3)cc(-c3ccc(C(F)(F)F)cc3)n2)ccc1OCC(=O)O	> 10	> 10	0.04	–
Cc1cc(OCc2cc(-c3ccc(C(F)(F)F)cc3)cc(-c3ccc(C(F)(F)F)cc3)c2)ccc1OCC(=O)O	> 10	> 10	0.01	Stability [4]: Stable; Cmax [5]: > 4 µM; bioavailability [6]: > 50%; Stability [7]: Stable; Stability [8]: Stable; half-life [9]: 3 h
COc1ccc(-c2cc(COc3ccc(OCC(=O)O)c(C)c3)nc(-c3ccc(OC)cc3)n2)cc1	> 10	> 10	0.21	–
COc1ccc(-c2cc(-c3ccc(OC)cc3)nc(COc3ccc(OCC(=O)O)c(C)c3)n2)cc1	> 10	> 10	0.11	–
COc1ccc(-c2cc(COc3ccc(OCC(=O)O)c(C)c3)cc(-c3ccc(C(F)(F)F)cc3)c2)cc1	> 10	> 10	0.07	–
Cc1cc(OCC(=O)O)ccc1OCc1cc(-c2ccc(C(F)(F)F)cc2)cc(-c2ccc(C(F)(F)F)cc2)c1	> 10	3.33	0.07	–
Cc1cc(OCc2cc(-c3ccc(-c4ccccc4)cc3)cc(-c3ccc(C(F)(F)F)cc3)c2)ccc1OCC(=O)O	> 10	> 10	0.06	–

Reference: ChEMBL document CHEMBL1147714, “1,3,5-Trisubstituted aryls as highly selective PPARdelta agonists” (Bioorg Med Chem Lett, 2006)
